# According to ChEMBL document CHEMBL3112476, “Inhibition of IκB kinase-β and IκB kinase-α by heterocyclic adamantyl arotinoids” (Bioorg Med Chem, 2014):
# Biological target: T1, Retinoic acid receptor RXR-alpha (Homo sapiens) (UniProt P19793)
# T1 sequence (whole entry): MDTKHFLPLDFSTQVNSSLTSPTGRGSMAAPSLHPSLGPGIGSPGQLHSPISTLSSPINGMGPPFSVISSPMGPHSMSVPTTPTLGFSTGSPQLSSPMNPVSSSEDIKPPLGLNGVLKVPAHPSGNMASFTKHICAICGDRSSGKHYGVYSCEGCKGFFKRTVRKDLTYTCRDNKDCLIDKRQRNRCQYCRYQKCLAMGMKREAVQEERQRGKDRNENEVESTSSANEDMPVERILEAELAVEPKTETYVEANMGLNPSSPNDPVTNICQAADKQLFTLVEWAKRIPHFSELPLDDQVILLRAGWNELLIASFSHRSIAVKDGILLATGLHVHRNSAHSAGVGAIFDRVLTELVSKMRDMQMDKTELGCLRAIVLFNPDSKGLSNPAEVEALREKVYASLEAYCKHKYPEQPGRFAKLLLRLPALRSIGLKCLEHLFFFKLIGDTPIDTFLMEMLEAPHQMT
# Assay: Agonist activity at Gal4-fused RXRalpha (unknown origin) transfected in HEK293 cells assessed as induction of transcriptional activity at 4 uM after 24 hrs by luciferase/beta-galactosidase reporter gene assay relative to CD3254
# Type: cell-based
# Outline: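 Gal4-RARα or Gal4-RXRα (10 ng) plus 2 ng β-galactosidase vector, calcium phosphate transfection into HEK-293 cells carrying a 5×UAS luciferase reporter. After 16 h, cells were washed and given 5% charcoal-treated FBS medium, then rested 2 h. Stimulation was with 4 µM compound or 0.1% DMSO; controls were 1 µM atRA (RARα) or 1 µM CD3254 (RXRα). Harvest was at 6 h (RARα) or 24 h (RXRα). Luciferase/β-gal ratio was expressed as fold over unstimulated cells. Data: 2 experiments, triplicate.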
row,max activation [%],SMILES
1,21,COCCOCOc1ccc(-c2ncc(-c3ccc(C(=O)O)cc3)s2)cc1C12CC3CC(CC(C3)C1)C2

# Biological target: T1, Retinoic acid receptor RXR-alpha (Homo sapiens)
# Assay: Agonist activity at recombinant GST-tagged RXRalpha LBD (unknown origin) assessed as induction of biotinylated SRC-1-676-700 coactivator recruitment after 4 hrs by TR-FRET assay
# Outline: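 5 nM GST-RXRα LBD was incubated with 150 nM biotin-SRC-1 676-700 peptide at room temperature in binding buffer (25 mM Hepes pH 7.4, 100 mM NaCl, 0.025% BSA, 5% glycerol, 0.005% Tween-20, 2.5 mM DTT; ≤1% DMSO). Detection used 2 nM Eu-anti-GST plus 37.5 nM streptavidin-allophycocyanin. The 665/615 nm ratio was read at 4 h and expressed as Delta F% versus no-receptor control.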
row,Activity,SMILES
1,Dose-dependent effect,Cc1cc(O)c(C23CC4CC(CC(C4)C2)C3)cc1-c1ccc(/C=C/C(=O)O)cc1Cl
2,Dose-dependent effect,COCCOCOc1cc(C)c(-c2ccc(CC(=O)O)cc2Cl)cc1C12CC3CC(CC(C3)C1)C2
3,Dose-dependent effect,COCCOCOc1cc(C)c(-c2ccc(/C=C/C(=O)O)cc2Cl)cc1C12CC3CC(CC(C3)C1)C2
4,Dose-dependent effect,COCCOCOc1cc(C)c(-c2ccc3cc(C(=O)O)ccc3c2Cl)cc1C12CC3CC(CC(C3)C1)C2

# Biological target: T1, Retinoic acid receptor RXR-alpha (Homo sapiens)
# Assay: Agonist activity at recombinant GST-tagged RXRalpha LBD (unknown origin) assessed as induction of fluorescein labeled D22 coactivator recruitment after 4 hrs by TR-FRET assay
# Outline: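 5 nM GST-RXRα LBD was incubated with 150 nM fluorescein-D22 peptide at room temperature in Hepes pH 7.4 binding buffer (≤1% DMSO), with 2 nM Tb-anti-GST antibody. The 520/495 nm TR-FRET ratio was read after 4 h and reported as Delta F% relative to samples lacking receptor.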
row,Activity,SMILES
1,Dose-dependent effect,Cc1cc(O)c(C23CC4CC(CC(C4)C2)C3)cc1-c1ccc(/C=C/C(=O)O)cc1Cl
2,Dose-dependent effect,COCCOCOc1cc(C)c(-c2ccc(CC(=O)O)cc2Cl)cc1C12CC3CC(CC(C3)C1)C2
3,Dose-dependent effect,COCCOCOc1cc(C)c(-c2ccc(/C=C/C(=O)O)cc2Cl)cc1C12CC3CC(CC(C3)C1)C2
4,Dose-dependent effect,COCCOCOc1cc(C)c(-c2ccc3cc(C(=O)O)ccc3c2Cl)cc1C12CC3CC(CC(C3)C1)C2
